Measurements as given in publication PMC7265153 (The Journal of infection, 2019).
Converted amounts (≈) assume the structure as drawn. “And” between values parts separate entries of the source, which are not always exact repeats. Equal values may be shown once. Read-outs that look alike come from different tables or passages of the source. Where a SMILES comes first, the peptide text is derived from it. Bridges are numbered along the chain shown (N, C = ends). [ ]: non-standard residue; d: D form. The star is where a group is joined. X1 = CC[C@H](C)CCCCC(=O)*; Dab = NCC[C@H](N)C(=O)O

Key:
[1] = cited from earlier work
XDR P. aeruginosa [2] = assay type: cell-based, Pseudomonas aeruginosa
MDR-GNB = details: cited from earlier work
Acute kidney injury = assay type: in vivo, human; details: for AKI at EOT: F (Failure) / AKI at EOT: I (Injury) / AKI at EOT: R (Risk): among patients with AKI
XDR P. aeruginosa [3] = assay type: in vivo, human
XDR P. aeruginosa [4] = assay: Plasma AUC/MIC, fAUC/MIC of formed colistin and attainment of PK/PD targets; assay type: in vivo, human
[5] = in vivo; cited from earlier work
P. aeruginosa [6] = details: study performed in Spain; cited from earlier work
P. aeruginosa [7] = assay type: cell-based; details: Pseudomonas aeruginosa
Procedure, shortened: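 Extremely drug-resistant clinical isolates from patients with urinary tract infection. Species identification and susceptibility testing were done by microdilution on the automated breakpoint panel for non-fermenting Gram-negative bacteria. Colistin MIC was determined by microdilution in cation-adjusted Mueller-Hinton broth, with isolates scored susceptible at MIC ≤ 2 mg/L per CLSI.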

[8] = CMS ≥ 6 million IU/day (n = 12)
[9] = included patients with clinical failure (n = 2)
[10] = all patients, RIFLE class among patients with AKI

In the case of `CC[C@H](C)CCCCC(=O)N[C@@H](CCN)C(=O)N[C@H](C(=O)N[C@@H](CCN)C(=O)N[C@H]1CCNC(=O)[C@H]([C@@H](C)O)NC(=O)[C@H](CCN)NC(=O)[C@H](CCN)NC(=O)[C@H](CC(C)C)NC(=O)[C@@H](CC(C)C)NC(=O)[C@H](CCN)NC1=O)[C@@H](C)O` [colistin] (X1-[Dab]T[Dab][Dab][Dab][dL]L[Dab][Dab]T; lactam 4-C), the “patients with colistin in urine much higher than in plasma” value ([1]; 11 of 12 patients treated with CMS) is given as 91.7%, the “concentrations of formed colistin in urine” value ([1]; 12 patients treated with CMS, maximum) is given as “up to 95.4 mg/L” and the “concentrations of formed colistin in plasma” value ([1]; 12 patients treated with CMS, median (IQR <0.2–1.4 mg/L)) is given as 900 ng/mL. The half-life ([1]; assumed for reaching steady state) was “approximately 14 h”, the “unbound fraction for colistin in human plasma” value ([1]; human plasma) was 0.5 and the MIC50 (XDR P. aeruginosa [2]) was 0.5 µg/mL (≈ 0.428 µM). For the same compound, the MIC90 (XDR P. aeruginosa [2]) was 2 µg/mL (≈ 1.71 µM), the “clinical cure rate in patients diagnosed with UTI” value (MDR-GNB; retrospective study, low-dose colistin) was 83.3% and the “Odds ratio (95% CI) of Css for nephrotoxicity at EOT” value (Acute kidney injury; multivariate logistic regression, P = 0.074) was 4.36 (0.86–20). The “emergence of colistin-resistant isolates” value (XDR P. aeruginosa [3]; during the next 30 days after treatment) was “no colistin-resistant isolates were detected”, the “patients with microbiological clearance who had reached an AUC/MIC of 60 mg·h/L” value (XDR P. aeruginosa [4]; 7/19 patients) was 36.8% and the “patients with pyelonephritis reaching Css,avg above 2.5 mg/L” value (XDR P. aeruginosa [4]; 9 patients diagnosed with pyelonephritis) was “none of them reached a Css,avg above 2.5 mg/L”. For the same compound, the “patients with pyelonephritis achieving AUC/MIC > 60 mg·h/L” value (XDR P. aeruginosa [4]; 9 patients diagnosed with pyelonephritis, 1 patient) was 11.1%, the “AUC/MIC > 60 mg∙h/L” value (XDR P. aeruginosa [4]; CMS < 3 million IU/day (n = 6)) was 2 (33.3) n (%) and the “AUC/MIC > 60 mg∙h/L” value (XDR P. aeruginosa [4]; CMS ≥ 3 million IU/day (n = 9)) was 1 (11.1) n (%). For the same compound, the “AUC/MIC > 60 mg∙h/L” value (XDR P. aeruginosa [4]; [8]) was 5 (41.7) n (%), the “AUC/MIC > 60 mg∙h/L” value (XDR P. aeruginosa [4]; CMS ≥ 9 million IU/day (n = 6)) was 3 (50) n (%) and the “AUC/MIC ≥ 60 mg∙h/L” value (XDR P. aeruginosa [4]; all patients n = 33) was 11 (33.3) n (%). For the same compound, the fAUC/MIC (XDR P. aeruginosa [4]; all patients n = 33, unbound fraction 0.5, mean ± standard deviation, SD) was 30.2 ± 28.2, the fAUC/MIC (XDR P. aeruginosa [4]; included patients with clinical cure (n = 31), median (interquartile range)) was 21.5 (5.04–124.8) and the “Css > 2,5 mg/L” value (XDR P. aeruginosa [4]; [9]) was 1 (50) 1 (50) n (%). The fAUC/MIC (XDR P. aeruginosa [4]; included patients with clinical failure (n = 2), median (interquartile range)) was 47.4 (7.44–87.4), the “Css > 2,5 mg/L” value (XDR P. aeruginosa [4]; patients treated with colistin alone, clinical cure (n=17)) was 1 (5.9) n (%) and the fAUC/MIC (XDR P. aeruginosa [4]; patients treated with colistin alone, clinical cure (n=17), median (interquartile range)) was 16.8 (4.8–81.6). For the same compound, the fAUC/MIC (XDR P. aeruginosa [4]; patients with AKI at EOT (n = 10), median (interquartile range)) was 48.4 (14.4–124.8), the fAUC/MIC (XDR P. aeruginosa [4]; patients without AKI at EOT (n = 23), median (interquartile range)) was 13.7 (4.8–58.1) and the “Css,avg associated with a higher risk of AKI at EOT” value [5] was over 2420 ng/mL. For the same compound, the “rate of colistin-associated nephrotoxicity” value [5] was 40–50% and the MIC50/90 values (P. aeruginosa [6]) was 2 µg/mL (≈ 1.71 µM).
In the case of `CC(C)(O/N=C(\C(=O)N[C@@H]1C(=O)N2C(C(=O)[O-])=C(C[n+]3ccccc3)CS[C@H]12)c1csc(N)n1)C(=O)O` [ceftazidime], the MIC (P. aeruginosa [7]) was 16 µg/mL (≈ 29.3 µM).
`C[C@@H](O)[C@H]1C(=O)N2C(C(=O)O)=C(S[C@@H]3CN[C@H](C(=O)N(C)C)C3)[C@H](C)[C@H]12` [meropenem] showed an MIC (P. aeruginosa [7]) of at least 8 µg/mL.
For Colistimethate sodium [CMS], the “CMS dose eliminated in the urine” value [1] is listed as 60–70%, the “rate of CMS conversion into colistin” value ([1]; young volunteers, single dose of 1 million IU (80 mg) CMS) is listed as 30% and the “CMS excreted in urine” value ([1]; young volunteers, single dose of 1 million IU (80 mg) CMS, on average) is listed as 70%. For the same compound, the Clinical cure (MDR-GNB; 13 patients with UTI caused by XDR P. aeruginosa) was 84.6%, the “rate of clinical cure in UTI caused by MDR-GNB” value (MDR-GNB; recent clinical studies) was 50 to 92% and the “AKI at EOT” value (Acute kidney injury; CMS < 3 million IU/day (n = 6)) was 2 (33.3) n (%). For the same compound, the “AKI at EOT: F (Failure)” value (Acute kidney injury; CMS < 3 million IU/day (n = 6)) was 0 (0) n (%), the “AKI at EOT: I (Injury)” value (Acute kidney injury; CMS < 3 million IU/day (n = 6)) was 1 (50) n (%) and the “AKI at EOT: R (Risk)” value (Acute kidney injury; CMS < 3 million IU/day (n = 6)) was 1 (50) n (%). The “AKI at EOT” value (Acute kidney injury; CMS ≥ 3 million IU/day (n = 9)) was 3 (33.3) n (%), the “AKI at EOT: F (Failure)” value (Acute kidney injury; CMS ≥ 3 million IU/day (n = 9)) was 1 (33.3) n (%) and the “AKI at EOT: I (Injury)” value (Acute kidney injury; CMS ≥ 3 million IU/day (n = 9)) was 2 (66.6) n (%). For the same compound, the “AKI at EOT: R (Risk)” value (Acute kidney injury; CMS ≥ 3 million IU/day (n = 9)) was 0 (0) n (%), the “AKI at EOT” value (Acute kidney injury; [8]) was 4 (33.3) n (%) and the “AKI at EOT: F (Failure)” value (Acute kidney injury; [8]) was 0 (0) n (%). For the same compound, the “AKI at EOT: I (Injury)” value (Acute kidney injury; [8]) was 3 (75) n (%), the “AKI at EOT: R (Risk)” value (Acute kidney injury; [8]) was 1 (25) n (%) and the “AKI at EOT” value (Acute kidney injury; CMS ≥ 9 million IU/day (n = 6)) was 1 (16.7) n (%). For the same compound, the “AKI at EOT: F (Failure)” value (Acute kidney injury; CMS ≥ 9 million IU/day (n = 6)) was 1 (100) n (%), the “AKI at EOT: I (Injury)” value (Acute kidney injury; CMS ≥ 9 million IU/day (n = 6)) was 0 (0) n (%) and the “AKI at EOT: R (Risk)” value (Acute kidney injury; CMS ≥ 9 million IU/day (n = 6)) was 0 (0) n (%). For the same compound, the “AKI at the end of treatment” value (Acute kidney injury; all patients n = 33, RIFLE criteria) was 10 (30.3%) n (%) and 10 (30.3) n (%), the “AKI at the end of treatment: F (Failure)” value (Acute kidney injury; [10]) was 2 (22.2) n (%) and the “AKI at the end of treatment: I (Injury)” value (Acute kidney injury; [10]) was 5 (55.5) n (%). For the same compound, the “AKI at end of treatment” value (Acute kidney injury; included patients with clinical cure (n = 31)) was 9 (29) n (%), the “AKI at end of treatment” value (Acute kidney injury; [9]) was 1 (50) n (%) and the “Clinical cure in patients with pyelonephritis” value (XDR P. aeruginosa [3]; 9 patients diagnosed with pyelonephritis, six (66.7%) on combined therapy) was “All of them achieved clinical cure”. The Microbiological clearance (XDR P. aeruginosa [3]; 23 patients with microbiological follow up) was 19 (82.6) n (%), the Clinical cure (XDR P. aeruginosa [3]; CMS < 3 million IU/day (n = 6)) was 6 (100) n (%) and the Clinical cure (XDR P. aeruginosa [3]; CMS ≥ 3 million IU/day (n = 9)) was 8 (88.9) n (%). For the same compound, the Clinical cure (XDR P. aeruginosa [3]; [8]) was 11 (91.7) n (%), the Clinical cure (XDR P. aeruginosa [3]; CMS ≥ 9 million IU/day (n = 6)) was 6 (100) n (%) and the Clinical cure (XDR P. aeruginosa [3]; all patients n = 33 (42.4% on combined antibiotic therapy)) was 31 (93.9) n (%).
Compound `NCC[C@H](O)C(=O)N[C@@H]1C[C@H](N)[C@@H](O[C@H]2O[C@H](CN)[C@@H](O)[C@H](O)[C@H]2O)[C@H](O)[C@H]1O[C@H]1O[C@H](CO)[C@@H](O)[C@H](N)[C@H]1O` [amikacin] has an MIC (P. aeruginosa [7]) of 16 µg/mL (≈ 27.3 µM).
